Measurements as given in ChEMBL document CHEMBL3352483, “Synthesis, structure-activity relationships and biological evaluation of barbigerone analogues as anti-proliferative and anti-angiogenesis agents” (Bioorg Med Chem Lett, 2014).

What was measured:
Format in all cases: functional, cell-based
HepG2 = experiment: Antiproliferative activity against human HepG2 cells after 24 hrs by MTT assay; conditions: HepG2, 24 h
Method in brief: (§1)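 MTT proliferation assay on HUVECs and on HepG2, A375, U251, B16 and HCT116 cells. Results reported as IC50.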

A-375 = experiment: Antiproliferative activity against human A375 cells after 24 hrs by MTT assay; conditions: A-375, 24 h; method in brief: as §1
U-251 = experiment: Antiproliferative activity against human U251 cells after 24 hrs by MTT assay; conditions: U-251, 24 h; method in brief: as §1
B16 = experiment: Antiproliferative activity against mouse B16 cells after 24 hrs by MTT assay; conditions: B16, 24 h; method in brief: as §1
[1] = Antiproliferative activity against human HCT116 cells after 24 hrs by MTT assay; conditions: HCT-116, 24 h; method in brief: as §1
HUVEC = experiment: Antiproliferative activity against HUVEC after 24 hrs by MTT assay; conditions: Homo sapiens; method in brief: as §1

| Structure (SMILES) | IC50 (HepG2) [µM] | IC50 (A-375) [µM] | IC50 (U-251) [µM] | IC50 (B16) [µM] | IC50 [1] [µM] | IC50 (HUVEC) [µM] |
| --- | --- | --- | --- | --- | --- | --- |
| COc1cc(OC)c(-c2coc3cc(OCc4cccc(F)c4)ccc3c2=O)cc1OC | 1.23 | 1.3 | 3.51 | 2.44 | 4.92 | 5.3 |
| CC(=O)c1ccc(-c2coc3c4c(ccc3c2=O)OC(C)(C)C=C4)cc1 | > 10 | > 10 | > 10 | > 10 | > 10 | > 10 |
| COc1cc(OC)c(-c2coc3cc(OCc4ccc(Br)cc4)ccc3c2=O)cc1OC | 1.05 | 1 |  | 1.18 | 1.98 | > 10 |
| COc1cc(OC)c(-c2coc3cc(OCc4ccccc4C(F)(F)F)ccc3c2=O)cc1OC | 6.55 | > 10 | > 10 | 8.55 | 4.76 | > 10 |
| COc1ccc(-c2coc3c4c(ccc3c2=O)OC(C)(C)C=C4)c(OC)c1 | > 10 | > 10 | > 10 | > 10 | > 10 | > 10 |
| C#CCOc1ccc2c(=O)c(-c3cc(OC)c(OC)cc3OC)coc2c1 | 4.95 | 3.68 | 6.45 | 4.5 | 8.05 | > 10 |
| CC1(C)C=Cc2c(ccc3c(=O)c(-c4ccc(C=O)cc4)coc23)O1 | > 10 | > 10 | > 10 | > 10 | > 10 | > 10 |
| COc1cc(OC)c(-c2coc3cc(OCc4ccccc4C)ccc3c2=O)cc1OC | 1.86 | 1.36 | 2 | 2.15 | 2.9 | 4.83 |
| C=CCOc1ccc2c(=O)c(-c3cc(OC)c(OC)cc3OC)coc2c1 | 3.45 | 4.75 | 5.9 | 5.1 | 6.6 | > 10 |
| CCOc1ccccc1-c1coc2c3c(ccc2c1=O)OC(C)(C)C=C3 | > 10 | > 10 | > 10 | > 10 | > 10 | > 10 |
| COc1ccc(-c2coc3c4c(ccc3c2=O)OC(C)(C)C=C4)c(OC)c1OC | > 10 | > 10 | > 10 | > 10 | > 10 | > 10 |
| CC1(C)C=Cc2c(ccc3c(=O)c(-c4ccc(C(F)(F)F)cc4Cl)coc23)O1 | > 10 | 8.9 | 2.5 | 3.55 | 3.8 | > 10 |
| CC1(C)C=Cc2c(ccc3c(=O)c(-c4ccc(C(F)(F)F)cc4)coc23)O1 | > 10 | 7.25 | 5.85 | 1.91 | 7 | > 10 |
| COc1cc(OC)c(-c2coc3cc(OCc4ccccc4Br)ccc3c2=O)cc1OC | 2.18 | 2.85 | > 10 | 8.9 | 4.55 | > 10 |
| COc1ccccc1-c1coc2c3c(ccc2c1=O)OC(C)(C)C=C3 | > 10 | > 10 | > 10 | > 10 | > 10 | > 10 |
| COc1cc(OC)c(-c2coc3cc(OCc4ccc([N+](=O)[O-])cc4)ccc3c2=O)cc1OC | 2.5 | > 10 | 9.4 | > 10 | > 10 | > 10 |
| COc1cc(OC)c(-c2coc3cc(OCc4ccccc4Cl)ccc3c2=O)cc1OC | 1.69 | 2.02 | > 10 | 4.18 | 2.45 | > 10 |
| COc1cc(OC)c(-c2coc3cc(OCc4ccc(C(F)(F)F)cc4)ccc3c2=O)cc1OC | 0.89 | 2.28 | 3.75 | 5.4 | 2.44 | > 10 |
| COc1ccc(OC)c(-c2coc3c4c(ccc3c2=O)OC(C)(C)C=C4)c1 | > 10 | > 10 | > 10 | > 10 | > 10 | > 10 |
| COc1cc(-c2coc3c4c(ccc3c2=O)OC(C)(C)C=C4)cc(OC)c1OC | > 10 | > 10 | > 10 | > 10 | > 10 | > 10 |
| CC1(C)C=Cc2c(ccc3c(=O)c(-c4ccc5c(c4)OCCO5)coc23)O1 | > 10 | > 10 | > 10 | > 10 | > 10 | > 10 |
| CC1(C)C=Cc2c(ccc3c(=O)c(-c4ccc(C#N)cc4)coc23)O1 | > 10 | > 10 | > 10 | > 10 | > 10 | > 10 |

| Structure (SMILES) | IC50 (HepG2) [µM] | IC50 (A-375) [µM] | IC50 (U-251) [µM] | IC50 (B16) [µM] | IC50 [1] [µM] | IC50 (HUVEC) [µM] |
| --- | --- | --- | --- | --- | --- | --- |
| COc1cccc(-c2coc3c4c(ccc3c2=O)OC(C)(C)C=C4)c1 | > 10 | > 10 | > 10 | > 10 | > 10 | > 10 |
| COc1cc(OC)c(-c2coc3cc(OCc4ccccc4F)ccc3c2=O)cc1OC | 1.28 | 2.1 | 2.89 | 1.61 | 2.9 | 4.3 |
| CC1(C)C=Cc2c(ccc3c(=O)c(-c4cccc(C=O)c4)coc23)O1 | > 10 | > 10 | > 10 | > 10 | > 10 | > 10 |
| COc1cccc(-c2coc3c4c(ccc3c2=O)OC(C)(C)C=C4)c1F | > 10 | > 10 | > 10 | > 10 | > 10 | > 10 |
| COc1cc(OC)c(-c2coc3cc(OCc4ccc(C#N)cc4)ccc3c2=O)cc1OC | 4.23 | 1.55 | 6.18 | 7 | 4.22 |  |
| CC1(C)C=Cc2c(ccc3c(=O)c(-c4cccc(C(F)(F)F)c4)coc23)O1 | > 10 | > 10 | > 10 | > 10 | > 10 | > 10 |
| COc1cc(OC)c(-c2coc3cc(OCCN4CCOCC4)ccc3c2=O)cc1OC | > 10 | > 10 | > 10 | > 10 | > 10 | > 10 |
| COc1cc(OC)c(-c2coc3cc(OCc4ccc(Cl)cc4)ccc3c2=O)cc1OC | 0.94 | 1.02 | 0.47 | 2.4 | 4.45 | 4.4 |
| CC1(C)C=Cc2c(ccc3c(=O)c(-c4ccc(Cl)c(C(F)(F)F)c4)coc23)O1 | > 10 | > 10 | > 10 | > 10 | > 10 | > 10 |
| CC1(C)C=Cc2c(ccc3c(=O)c(-c4ccc5c(c4)OCO5)coc23)O1 | > 10 | > 10 | > 10 | > 10 | > 10 | > 10 |
| CC1(C)C=Cc2c(ccc3c(=O)c(-c4ccc(O)cc4)coc23)O1 | > 10 | > 10 | > 10 | > 10 | > 10 | > 10 |
| COc1ccc(-c2coc3c4c(ccc3c2=O)OC(C)(C)C=C4)cc1OC | > 10 | > 10 | > 10 | > 10 | > 10 | > 10 |
| COc1cc(OC)c(-c2coc3cc(OCc4ccccc4C#N)ccc3c2=O)cc1OC | > 10 | 0.99 | 0.98 | 2.14 | > 10 | > 10 |
| COc1cc(OC)c(-c2coc3cc(OC(=O)Cc4cccc(C(F)(F)F)c4)ccc3c2=O)cc1OC | > 10 | > 10 | > 10 | > 10 | > 10 | > 10 |
| COc1cc(OC)c(-c2coc3cc(OCc4cccc(Br)c4)ccc3c2=O)cc1OC | 0.87 | 1.12 | > 10 | 4.4 | 1.2 | > 10 |
| COc1cc(OC)c(-c2coc3cc(OCc4ccccc4)ccc3c2=O)cc1OC | 1.32 | 1.64 | 6.75 | 2.33 | 2.28 | 9.75 |
| COc1cc(OC)c(-c2coc3cc(OCc4cccc(Cl)c4)ccc3c2=O)cc1OC | 0.75 | 0.98 | > 10 | 2.28 | 1.33 | > 10 |
| COc1cc(OC)c(-c2coc3cc(OCc4ccc(F)cc4)ccc3c2=O)cc1OC | 1 | 1.72 | 3.2 | 1.12 | 0.95 | > 10 |
| COc1cc(OC)cc(-c2coc3c4c(ccc3c2=O)OC(C)(C)C=C4)c1 | > 10 | > 10 | > 10 | > 10 | > 10 | > 10 |
| COc1ccc2c(=O)c(-c3cc(OC)c(OC)cc3OC)coc2c1 | 2.04 | 2.64 | 9.4 | 5.2 | 9.17 | > 10 |
| COc1cc(OC)c(-c2coc3cc(OCc4cccc(C(F)(F)F)c4)ccc3c2=O)cc1OC | 0.61 | 1.14 | > 10 | > 10 | 3.4 | > 10 |
| COc1ccc(-c2coc3c4c(ccc3c2=O)OC(C)(C)C=C4)cc1 | > 10 | > 10 | > 10 | > 10 | > 10 | > 10 |
